Most compounds without a hit are left out; they make up all but 1.4% or so of the library.
PG9 binder – small molecules binding HIV-1 gp120 antibody PG9 | TR-FRET gp120-PG9 antibody binding | inhibition, % at 6.7 µM | 360,000 tested, 0.43% active | AID 624416; in the data active = inhibition above about 8.5%
NR2E3 ag-1 – activates human photoreceptor nuclear receptor NR2E3; GST-NR2E3/biotin-RetCOR TR-FRET, 1536-well; inhibition of corepressor binding, % at 4.78 µM; 320,000 tested, 0.12% active;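 active = percent inhibition above the cutoff of mean plus 3 SD of all tested compounds, set per screening campaign, cut at about 20% in these data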;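 also: 0% = DMSO wells and 100% = biotin wells as full block of FRET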
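Assay system: NR2E3–RetCOR corepressor complex. Quantity: 1.35 nM GST-NR2E3. Buffer or medium: pH 7.5 Tris-based buffer. Reagent: biotinylated RetCOR corepressor at 7 nM final. Schedule: 5 h at 4 °C. Detection: TR-FRET, emission read at 617 and 671 nm. Replicates: one well per compound, singlicate testing.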
NR1D1 modulator – Rev-erb alpha (human) modulation; 370,000 tested, 0.79% active; activity, % at 10 µM; Rev-erbα–FITC-DNA binding, fluorescence polarization, 90 min; P20393;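 active = activity above about 14%, limit read from the data; passing the limit was not always enough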;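 also: 0% = DMSO wells with 35 nM protein and 100% = DMSO wells with 750 nM protein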
Target sequence (P20393 whole entry, looked up): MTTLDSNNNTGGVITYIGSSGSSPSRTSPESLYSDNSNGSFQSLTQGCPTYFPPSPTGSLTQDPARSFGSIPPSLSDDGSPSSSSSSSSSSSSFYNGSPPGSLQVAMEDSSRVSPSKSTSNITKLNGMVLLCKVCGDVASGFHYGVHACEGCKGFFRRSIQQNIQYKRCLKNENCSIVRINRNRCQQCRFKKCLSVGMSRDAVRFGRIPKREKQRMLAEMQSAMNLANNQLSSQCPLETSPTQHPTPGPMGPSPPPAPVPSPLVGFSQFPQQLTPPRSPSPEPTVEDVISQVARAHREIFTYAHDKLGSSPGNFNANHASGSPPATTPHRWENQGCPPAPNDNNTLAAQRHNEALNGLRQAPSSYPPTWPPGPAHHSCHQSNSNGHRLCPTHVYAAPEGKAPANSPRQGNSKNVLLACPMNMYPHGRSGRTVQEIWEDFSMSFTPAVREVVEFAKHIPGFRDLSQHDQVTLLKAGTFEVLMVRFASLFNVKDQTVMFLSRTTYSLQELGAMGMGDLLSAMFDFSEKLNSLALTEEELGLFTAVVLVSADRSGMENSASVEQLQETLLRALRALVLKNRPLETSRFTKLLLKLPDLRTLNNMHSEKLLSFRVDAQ
NR2E3 ag-2 – agonists of human NR2E3 nuclear receptor | AID 602229 | inhibition of corepressor binding, % at 3.98 µM | 360,000 tested, 0.35% active | CHO-S Gal4-NCOR/VP16-NR2E3 two-hybrid, luciferase | Q9Y5X4;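 active = inhibition above the mean of all tested compounds plus 3 SD, cut at about 70% in these data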;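 also: 0% = DMSO with NR2E3 transfected cells and 100% = cells lacking NR2E3 construct; higher means lower luciferase signal from less NR2E3 corepressor binding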
NR2E3 ag conf – NR2E3 agonism confirmed in two-hybrid assay. shares compounds with NR2E3 ag-2. CHO-S mammalian two-hybrid NR2E3-NCOR, luciferase luminescence. inhibition, % at 3.98 µM. 2,300 tested, 51% active. AID 624378;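 active = average inhibition above a cutoff equal to the mean inhibition of all tested compounds plus one SD, cut at about 70% in these data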;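 also: 0% = DMSO in NR2E3 cells and 100% = DMSO in cells lacking NR2E3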
VP16 counter – GAL4-VP16 reporter inhibition in NR2E3 agonist counterscreen; 2,300 tested, 29% active; shares compounds with NR2E3 ag-2; inhibition, % at 3.98 µM; AID 624379; CHO-S GAL4-VP16 luciferase reporter, luminescence;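 active = mean inhibition above a cutoff equal to the average over all tested compounds plus one standard deviation, cut at about 70% in these data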;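 also: luciferase from a UAS reporter driven by GAL4-VP16 transactivation; 0% = DMSO with VP16-transfected cells and 100% = DMSO with cells lacking VP16; higher means less reporter light so more repression of VP16 activity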
* = called active by the depositor; nt = no result shown.

SMILES	PG9 binder	NR2E3 ag-1	NR1D1 modulator	NR2E3 ag-2	NR2E3 ag conf	VP16 counter
Cc1cc(=O)n(-c2ccc(O)cc2)[nH]1	-3	14	-7	56	-8	4
Cc1ccc(-n2nc3c(=O)n(CC(=O)NC(C)CCc4ccccc4)nc(C)c3c2C)cc1 (stereo not drawn)	nt	1	nt	55	52	65
NNC(=S)NCCc1ccccc1	-1	-4	-3	66	-2	-7
Cc1cnc(NC(=O)C2CC(=O)N(c3ccc4c(c3)OCCO4)C2)s1 (stereo not drawn)	-1	nt	3	55	75*	25
COc1ccccc1CNc1nc(NCc2ccccc2OC)c2sccc2n1	1	nt	7	75*	75*	57
c1ccn(-c2ccc(-c3noc(CCc4ccncc4)n3)cc2)c1	nt	nt	-2	nt	nt	nt
CCCCn1c(=O)[nH]c(=O)c2c1nc(-c1ccccc1F)n2Cc1ccccc1	1	-4	4	-23	nt	nt
Cc1cc2c(cc(C(=O)OC(C)C(=O)NCc3ccc(F)cc3)n2C)o1 (stereo not drawn)	1	nt	6	4	nt	nt
CN=c1scc(-c2cccs2)n1/N=C/c1ccc(O)c(O)c1O	-3	1	0	-143	nt	nt
CC(C)(C)c1ccc(C#C[C@@H]2C=C[C@H]3OC(=O)CC/C=C/CCC(=O)OC[C@H]3O2)cc1	-1	nt	-2	nt	nt	nt
COc1ccc(CC2(CO)CCN(CC3=Cc4cc(Cl)ccc4OC3)CC2)cc1	0	0	0	69	96*	74*
Cc1onc(-c2ccccc2)c1C(=O)N[C@H]1C(=O)N2[C@@H]1SC(C)(C)[C@@H]2C(=O)O	nt	nt	8	nt	nt	nt
CCC(=O)N1CCc2cc(S(=O)(=O)Nc3ccc4c(c3)OCCO4)ccc21	-3	-1	1	53	89*	78*
Cc1nc(CS(=O)(=O)c2ccccc2)cc(Sc2ccc(Cl)cc2Cl)n1	-2	0	-4	-84	nt	nt
Clc1ccccc1-c1ccc2ncnc(NCc3ccc4c(c3)OCO4)c2c1	-2	2	0	6	nt	nt
COc1ccc(O)c(/C=N/Nc2nc(Nc3ccccc3)nc(-n3nc(C)cc3C)n2)c1	3	2	4	96*	11	-78
C[C@H](CO)N1C[C@H](C)[C@@H](CN(C)C(=O)c2ccccc2)OCc2cnnn2CCCC1=O	-2	nt	-4	-18	nt	nt
COc1cc(C(=O)Nc2cc(-c3nc4cc(C)ccc4o3)ccc2C)cc(OC)c1OC	5	2	18	-33	nt	nt
Nc1nonc1C(=O)NCCNCc1cc(Br)ccc1OCc1ccc(F)cc1	3	3	0	58	63	59
Cc1ccc(S(=O)(=O)CC2CSc3nc4ccccc4n32)cc1 (stereo not drawn)	-1	-1	0	74*	93*	70
COc1cc(NS(=O)(=O)c2ccc(C)cc2)c2c(c1N)C(=O)c1ccccc1C2=O	-5	nt	-13	-46	nt	nt
Oc1ccccc1-c1nc(NCc2cccnc2)c2ccccc2n1	1	2	4	-12	nt	nt
COc1ccc(NC(=O)Nc2ccccc2C(=O)N2CCCC2)cc1OC	nt	nt	-4	nt	nt	nt
Cc1ccc(OCCCCn2cnc3ccccc32)c(C)c1	-2	-1	4	72*	89*	60
Cc1ccc([C@H]2C(C(=O)O)=CC[C@@H](c3ccc(Cl)c(Cl)c3)N2S(=O)(=O)c2ccc(C)cc2)cc1	-2	nt	-9	67	37	27
SMILES	PG9 binder	NR2E3 ag-1	NR1D1 modulator	NR2E3 ag-2	NR2E3 ag conf	VP16 counter
CSc1cccc(NS(=O)(=O)c2ccc(-c3coc(C)n3)cc2)c1	-1	-1	-3	93*	77*	60
Nc1nc2ccc(Cl)cc2cc1C(=O)NCCc1ccc(O)cc1	0	nt	-9	nt	nt	nt
N#Cc1c(-c2ccccc2)cc(-c2ccccc2)nc1SCCC(=O)O	-1	1	9	54	74*	8
CN(CC(=O)Nc1ccccc1Cl)C(=O)c1cccc(S(=O)(=O)N2CCN(c3ccc(F)cc3)CC2)c1	0	-2	0	94*	73*	50
CCN(C[C@@H]1[C@@H](c2ccccc2)[C@H](CO)N1S(C)(=O)=O)C(=O)C1CCC1	nt	nt	-5	nt	nt	nt
CCC(c1nnnn1-c1ccc2c(c1)OCCO2)N1CCN(C/C=C/c2ccccc2)CC1 (stereo not drawn)	-3	nt	-10	14	nt	nt
CCCCCCCCn1c2c(c(=N)c3ccccc31)CCC2	1	nt	0	28	nt	nt
CSc1ccc(Oc2cccc3c2S(=O)(=O)N(C2CC2)C[C@@H](COCc2ccccc2)O3)cc1C	0	nt	3	nt	nt	nt
CN[C@H]1C[C@H]2c3cc(-c4ccccc4C)ccc3CCN2C[C@H]1[C@H](C)O	nt	nt	-5	nt	nt	nt

From PubChem
